Compound activity: PubChem, Johns Hopkins Ion Channel Center
MrgX1 antag: blocks BAM8-22 activation of human MrgX1 receptor; B-score at 10 µM; hit rate 1.3% among 310,000; MRGX1-HEK293 calcium flux, Fluo-4, BAM8-22 antagonism; stronger effect = lower value; Q96LB2;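 active = calcium-response B-score plate-corrected more than 3 library SD below zero, starting fluorescence within 5 deviations, no agonist response on first addition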;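 also: peak minus trough fluorescence over baseline after final BAM8-22 challenge near maximal dose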
Target sequence (Q96LB2 whole entry, looked up): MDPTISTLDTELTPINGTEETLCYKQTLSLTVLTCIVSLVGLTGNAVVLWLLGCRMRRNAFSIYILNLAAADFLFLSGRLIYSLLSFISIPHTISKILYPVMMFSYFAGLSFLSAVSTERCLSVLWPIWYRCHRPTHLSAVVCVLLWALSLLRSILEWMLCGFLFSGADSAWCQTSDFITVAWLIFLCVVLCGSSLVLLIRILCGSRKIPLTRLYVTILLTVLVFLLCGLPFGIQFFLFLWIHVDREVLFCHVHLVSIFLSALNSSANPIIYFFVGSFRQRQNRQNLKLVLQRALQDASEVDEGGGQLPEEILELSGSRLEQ
RGS4 inh: inhibitors of human RGS4; hit rate 0.45% among 310,000; HEK293 M3R/RGS4 inducible, Fluo-4 calcium flux; stronger effect = higher value; triggered by carbachol at its EC20; P49798; B-score at 10 µM;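 active = B-score, a plate-corrected calcium signal, over three deviations above library mean, with baseline fluorescence within five deviations of library mean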;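 also: RGS4 expression induced by doxycycline in cells with stable M3 receptor; B-score is computed from the integrated fluorescence ratio over baseline after carbachol; higher B-score means a larger calcium signal and so more RGS4 inhibition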
Target sequence (P49798 whole entry, looked up): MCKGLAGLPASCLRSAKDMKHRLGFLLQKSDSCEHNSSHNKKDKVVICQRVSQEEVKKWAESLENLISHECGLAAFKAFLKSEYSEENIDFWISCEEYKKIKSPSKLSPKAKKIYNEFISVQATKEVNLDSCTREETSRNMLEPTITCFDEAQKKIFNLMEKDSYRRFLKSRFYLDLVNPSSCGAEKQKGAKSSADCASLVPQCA
RGS4 pot: RGS4 potentiation or activation; HEK293 M3R/inducible RGS4, carbachol calcium flux Fluo4; stronger effect = lower value; B-score at 10 µM; hit rate 0.92% among 310,000;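 active = B-score of the integrated calcium signal more than 4 SD below the library mean, with starting fluorescence not abnormally high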;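 also: negative B-score means reduced calcium response which marks RGS4 activation or potentiation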
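Material: M3R-expressing HEK293 line, RGS4 induced by doxycycline | Schedule: Overnight RGS4 induction, 30 min dye load 37 °C, 20 min compound RT | Measured by: Fluo4 fluorescence kinetic imaging of calcium | Read-out: Integrated calcium ratio converted to B score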
MrgX1 ag: human MrgX1 receptor agonism, primary screen; MrgX1-HEK293 cells, Fluo-4 calcium fluorescence, agonist mode; stronger effect = higher value; hit rate 0.44% among 310,000; Q96LB2; B-score at 10 µM;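 active = calcium response B-score plate-corrected fluorescence ratio at least 3 library SD, with starting fluorescence B-score inside 5 SD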
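Assay system: stable human MrgX1 HEK293 cell line. Quantity: 15,000 cells per well. Schedule: cells plated overnight, dye loaded 0.5 h 37 °C, 0.5 h room temperature. Detection: Fluo-4 NW calcium-flux fluorescence, kinetic read. Read-out basis: peak-minus-minimum fluorescence over baseline, converted to B scores. Control set: positive and negative control wells on each plate.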
MrgX1 PAM: human MrgX1 positive allosteric modulation, primary screen | Q96LB2 | MrgX1-HEK293, Fluo-4 calcium flux, FDSS; stronger effect = higher value | B-score at 10 µM | hit rate 0.63% among 310,000;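 active = plate-corrected calcium response at least 3 library SD above typical, normal starting fluorescence, not activating the receptor alone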;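 also: compound read alongside a low EC10 to EC30 dose of BAM8-22 agonist; peak minus trough fluorescence over baseline measured at the second addition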
MrgX1 ag confirm: confirmation of human MrgX1 receptor agonists; shares compounds with MrgX1 ag; MrgX1-HEK293, Fluo-4 calcium fluorescence, FDSS; activation, % at 10 µM; hit rate 78% among 600; AID 602412;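 active = calcium signal rise, corrected for plate position, at least 3 library SD high, with starting brightness within 5 such deviations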
HEK293 Ca flux: activity in parental HEK293 cells lacking MrgX1; shares compounds with MrgX1 antag; Fluo-4 calcium fluorescence, FDSS; fluorescence ratio F(max-min)/F0 at 10 µM; hit rate 2% among 4,000;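 active = duplicate-averaged calcium fluorescence ratio at least three times the standard deviation of buffer wells, a nonspecific response in parental cells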
HEK293 Ca counter: counter-screen for MrgX1 allosteric activators: effect in parental HEK293 cells; fluorescence ratio F(max-min)/F0 at 10 µM; AID 624114; shares compounds with MrgX1 antag; parental HEK293 calcium flux, Fluo-4 fluorescence ratio; stronger effect = higher value; hit rate 0.4% among 4,000;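 active = calcium fluorescence ratio, averaged over duplicates, at least 3 SD of the buffer-well ratio, meaning a nonspecific response in receptor-free cells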;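 also: untransfected parental HEK293 lacking MrgX1 used as counterscreen for MrgX1 allosteric activators; fluorescence change taken during the second addition on a kinetic imager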
HEK293 Ca cntr2: activity in parental HEK293 cells lacking MrgX1 receptor | shares compounds with MrgX1 antag | Fluo-4 calcium fluorescence (FDSS); stronger effect = higher value | fluorescence ratio F(max-min)/F0 at 10 µM | hit rate 8.7% among 4,000 | AID 624115;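 active = calcium fluorescence ratio at least three times the spread of buffer wells, meaning a non-specific response in parental cells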
Each line names hits and unclear results; the compound was inactive in the other large screens (follow-up assays come after a bar, where shown). In the library only some 3.5% were active in any assay of this set; here they are far more common.

CC(C)(C)C(=O)/C=c1\s/c(=C\c2ccc(-c3ccc([N+](=O)[O-])cc3)o2)c(=O)n1CC(=O)NC(N)=O	MrgX1 ag 82 | MrgX1 ag confirm 464% | HEK293 Ca flux 0.017 | HEK293 Ca counter inactive | HEK293 Ca cntr2 89
Cc1ccc(C(CCN(Cc2ccccc2)C(=O)c2ccco2)c2ccco2)cc1 (stereo not drawn)	none
CCOC(=O)Cc1csc(N/C(=N/S(=O)(=O)c2ccc(F)cc2F)c2ccccc2)n1	MrgX1 ag 30 | MrgX1 ag confirm 182% | HEK293 Ca flux inactive | HEK293 Ca counter inactive | HEK293 Ca cntr2 inactive
Cc1ccc(C2C(C#N)=C(N)Oc3n[nH]c(-c4cccnc4)c32)o1 (stereo not drawn)	MrgX1 ag 36 | MrgX1 ag confirm 167% | HEK293 Ca flux inactive | HEK293 Ca counter inactive | HEK293 Ca cntr2 inactive
O=C(CC(=O)c1c(F)cccc1Cl)c1ccccc1O	MrgX1 ag 52.9 | MrgX1 ag confirm 325.6% | HEK293 Ca flux inactive | HEK293 Ca counter inactive | HEK293 Ca cntr2 72.9
Cc1onc(-c2ccccc2)c1C(=O)NC(=S)NNC(=O)c1ccccc1O	MrgX1 ag 107 | MrgX1 ag confirm 714% | HEK293 Ca flux inactive | HEK293 Ca counter inactive | HEK293 Ca cntr2 132
CCc1ccc(OC(C)c2nnc(SCC(=O)Nc3ncccc3C)n2C)cc1 (stereo not drawn)	none
Cn1c(N)c(C(=O)Nc2cccc(Cl)c2)c(=O)n(C)c1=O	none
CC(C)OC(=O)CSc1nnc(-c2ccncc2)n1N	MrgX1 ag 40.9 | MrgX1 ag confirm inactive | HEK293 Ca flux inactive | HEK293 Ca counter inactive | HEK293 Ca cntr2 inactive
O=C(O)c1ccccc1Nc1cc(Cl)c2nonc2c1[N+](=O)[O-]	none
O=C(NCc1ccc(Cl)cc1)c1ccc(NC(=O)C2CCCO2)cc1 (stereo not drawn)	none
CC(C)C[C@H]1CN=C(Nc2ccccc2)N1CCc1ccc(F)cc1	MrgX1 ag 120 (no result: RGS4 inh, RGS4 pot) | MrgX1 ag confirm 575% | HEK293 Ca flux inactive | HEK293 Ca counter inactive | HEK293 Ca cntr2 106
CCc1sc(C(=O)N2CCN(c3ccc(F)cc3)CC2)cc1C	none
Cc1cccc(Cn2cccc2/C=C2/C(=N)N3C=CSC3=NC2=O)c1	none
CSc1ccc(CN(C)C(=O)C(c2ccccc2)c2ccccc2)cc1	none
COc1ccccc1NC(=O)CC1S/C(=N/N=C(\C)C2CCCCC2)NC1=O (stereo not drawn)	none
COC(=O)c1cnc(NNS(=O)(=O)c2ccc(C(F)(F)F)cc2)nc1C(F)(F)F	none
Cc1ccc(S(=O)(=O)NN2C(=O)/C(=C\c3ccc(Cl)cc3)SC2=S)cc1	none
Cc1ccccc1C(=O)NNC(=S)NC(=O)c1ccccc1	MrgX1 ag 159 | MrgX1 ag confirm 756% | HEK293 Ca flux inactive | HEK293 Ca counter inactive | HEK293 Ca cntr2 146
O=C(CSc1nnc(NC(=O)C2CCC2)s1)NC1CC1	MrgX1 ag 40 | MrgX1 ag confirm inactive | HEK293 Ca flux inactive | HEK293 Ca counter inactive | HEK293 Ca cntr2 inactive
CC1Cc2ccccc2N1C(=O)CN1CCCCC1 (stereo not drawn)	none
Cc1[nH][nH]c(=O)c1C(c1ccc(-c2ccc(F)cc2)o1)c1c(C)[nH][nH]c1=O	MrgX1 ag 40 | MrgX1 ag confirm 216% | HEK293 Ca flux inactive | HEK293 Ca counter inactive | HEK293 Ca cntr2 46
CC(=O)c1cccc(NC(=O)c2ccc(CN3CCc4ccccc4C3)cc2)c1	none
CC1CCN(C2=NN3C(=N)/C(=C\c4ccc(OC(=O)c5ccco5)cc4)C(=O)N=C3S2)CC1	none
Cc1cc(-c2nn(-c3ccccc3F)cc2CN2CCN(c3ccncc3)CC2)c(C)s1	MrgX1 ag 56 | MrgX1 ag confirm 268% | HEK293 Ca flux inactive | HEK293 Ca counter inactive | HEK293 Ca cntr2 inactive
